Drawing on ChEMBL document CHEMBL1914406, “Inhibitory effect of novel 5-O-acyl juglones on mammalian DNA polymerase activity, cancer cell growth and inflammatory response” (Bioorg Med Chem, 2011), this text covers inhibition, Activity and CC50 for eight compounds.

The source made the active and inactive calls. No cut-off for these calls is given here.

Data set [1] is filed under the species Homo sapiens. Put plainly: Inhibition of histidine-tagged human DNA polymerase gamma using bovine deoxyribonuclease 1-treated DNA and dNTP as the DNA template-primer and nucleotide substrate at 10 uM after 60 mins.
The species entered for data set [2] is Bos taurus. The data set can be described thus: Inhibition of calf DNA polymerase alpha using poly(dA)/oligo(dT)18 (A/T = 2/1) and dTTP as the DNA template-primer and nucleotide substrate at 10 uM after 60 mins. The essentials:
(§1)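 Compound in DMSO, sonicated 30 s. Premixed 0 °C, 10 min with enzyme (0.05 units) in 50 mM Tris-HCl pH 7.5, 1 mM DTT, 50% glycerol, 0.1 mM EDTA, then added to standard reaction mixture. Template-primers: poly(dA)/oligo(dT)18 (2/1) for pols, oligo(dT)18 for TdT, poly(rA)/oligo(dT)18 for HIV-1 RT, with [3H]dTTP. 60 min at 37 °C (Taq 74 °C). Activity relative to no-inhibitor control; mean ± SE of three experiments.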

Data set [3] addresses T1, DNA polymerase lambda (Homo sapiens) (UniProt Q9UGP5).
T1 sequence (whole entry): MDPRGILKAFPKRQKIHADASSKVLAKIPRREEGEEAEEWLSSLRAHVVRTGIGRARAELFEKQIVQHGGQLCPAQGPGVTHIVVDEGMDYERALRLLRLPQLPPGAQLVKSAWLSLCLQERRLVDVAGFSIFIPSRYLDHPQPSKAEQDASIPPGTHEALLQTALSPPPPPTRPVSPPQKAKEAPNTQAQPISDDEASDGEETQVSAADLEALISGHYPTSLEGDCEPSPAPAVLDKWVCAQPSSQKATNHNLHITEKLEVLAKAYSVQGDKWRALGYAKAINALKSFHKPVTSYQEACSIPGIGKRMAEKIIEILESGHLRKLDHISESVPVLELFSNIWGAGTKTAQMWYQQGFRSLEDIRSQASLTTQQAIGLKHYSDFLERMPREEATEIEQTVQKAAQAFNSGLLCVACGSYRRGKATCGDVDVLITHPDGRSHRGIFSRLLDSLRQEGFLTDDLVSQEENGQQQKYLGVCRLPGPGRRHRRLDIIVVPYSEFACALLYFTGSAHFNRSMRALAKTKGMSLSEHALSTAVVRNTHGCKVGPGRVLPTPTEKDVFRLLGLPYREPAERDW
The data set can be described thus: Inhibition of recombinant His-tagged human DNA polymerase lambda using bovine deoxyribonuclease 1-treated DNA and dNTP as the DNA template-primer and nucleotide substrate at 10 uM after 60 mins.

Data set [4] has as its system RAW264.7. Put plainly: Cytotoxicity against mouse RAW264.7 cells at 5 uM. It counts as cell-based. The conditions noted are these: raw264.7, 5 µM.
Data set [5] concerns the target T2, DNA polymerase kappa (Homo sapiens) (UniProt Q9UBT6).
T2 sequence (whole entry): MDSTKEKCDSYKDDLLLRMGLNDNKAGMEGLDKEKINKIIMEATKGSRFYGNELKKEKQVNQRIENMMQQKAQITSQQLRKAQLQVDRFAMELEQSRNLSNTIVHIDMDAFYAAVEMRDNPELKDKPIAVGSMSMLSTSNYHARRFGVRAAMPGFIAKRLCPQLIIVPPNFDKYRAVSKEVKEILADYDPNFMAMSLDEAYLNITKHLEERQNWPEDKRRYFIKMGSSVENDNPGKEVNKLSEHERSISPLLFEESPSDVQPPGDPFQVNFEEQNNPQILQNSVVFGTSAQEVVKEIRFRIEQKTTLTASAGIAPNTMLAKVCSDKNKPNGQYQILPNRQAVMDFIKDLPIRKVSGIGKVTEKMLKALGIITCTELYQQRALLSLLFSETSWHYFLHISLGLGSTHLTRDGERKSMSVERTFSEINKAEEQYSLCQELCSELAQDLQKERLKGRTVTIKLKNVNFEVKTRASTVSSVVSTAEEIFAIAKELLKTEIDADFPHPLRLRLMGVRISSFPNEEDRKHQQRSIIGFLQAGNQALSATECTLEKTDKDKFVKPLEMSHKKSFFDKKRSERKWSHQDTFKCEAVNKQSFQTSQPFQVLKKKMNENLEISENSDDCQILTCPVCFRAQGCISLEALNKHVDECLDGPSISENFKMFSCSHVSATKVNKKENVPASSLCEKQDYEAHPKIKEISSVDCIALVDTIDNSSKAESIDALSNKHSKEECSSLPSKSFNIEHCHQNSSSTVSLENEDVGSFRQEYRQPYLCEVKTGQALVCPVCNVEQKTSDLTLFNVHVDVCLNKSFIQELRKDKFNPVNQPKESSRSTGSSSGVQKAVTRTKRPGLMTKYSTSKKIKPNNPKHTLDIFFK
Put plainly: Inhibition of C-terminal His6-tagged human DNA polymerase kappa (amino acids 1 to 560) using bovine deoxyribonuclease 1-treated DNA and dNTP as the DNA template-primer and nucleotide substrate at 10 uM after 60 mins.

Data set [6] has as its system Mus musculus. The data set can be described thus: Antiinflammatory activity in mouse assessed as inhibition of TPA-induced mouse ear edema at 500 ug/ear administered 30 mins before TPA challenge measured after 7 hrs relative to untreated control. The class given is functional, organism-based. Put shortly:
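Compound (500 µg) applied to one mouse ear; 30 min later TPA (0.5 µg) applied to both ears. Edema scored after 7 h and expressed as percentage of edema. Mean ± SE, n = 6.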

For data set [7], the species on record is Homo sapiens. The data set can be described thus: Inhibition of histidine-tagged human DNA polymerase gamma using poly(dA)/oligo(dT)18 (A/T = 2/1) and dTTP as the DNA template-primer and nucleotide substrate at 10 uM after 60 mins. The essentials:
as §1

In data set [8] the test system is Nucleic Acid. Put plainly: Binding affinity to DNA assessed as thermal transition of DNA relative to control. The class given is nucleic-acid assay.
For data set [9], the target named is T1, DNA polymerase lambda (Homo sapiens). Put plainly: Inhibition of recombinant His-tagged human DNA polymerase lambda using poly(dA)/oligo(dT)18 (A/T = 2/1) and dTTP as the DNA template-primer and nucleotide substrate at 10 uM after 60 mins. The essentials: as §1
The target of data set [10] is T2, DNA polymerase kappa (Homo sapiens). The data set can be described thus: Inhibition of C-terminal His6-tagged human DNA polymerase kappa (amino acids 1 to 560) using poly(dA)/oligo(dT)18 (A/T = 2/1) and dTTP as the DNA template-primer and nucleotide substrate at 10 uM after 60 mins.
A short description of data set [11]: Cytotoxicity against mouse RAW264.7 cells. It counts as cell-based. The settings on record: read-out: LD50 (the source's name).
For data set [12], the species on record is Bos taurus. The data set can be described thus: Inhibition of calf DNA polymerase alpha using bovine deoxyribonuclease 1-treated DNA and dNTP as the DNA template-primer and nucleotide substrate at 10 uM after 60 mins.
In data set [13] the test system is RAW264.7. Put plainly: Antiinflammatory activity in mouse RAW264.7 cells assessed as inhibition of LPS-induced TNFalpha secretion at 5 uM treated 30 mins before LPS challenge measured after 24 hrs by ELISA. It counts as functional, cell-based. The essentials: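 RAW264.7 cells in MEM with 4.5 g/L glucose, 10% FCS, 5 mM L-glutamine, at 37 °C in 5% CO2. Seeded at 5 × 10⁴ cells/well and grown 24 h. Compound (final 1 and 5 µM) given 30 min before 100 ng/mL LPS. After 24 h, TNF-α in the medium measured by ELISA, relative to the no-compound value (100%). Mean ± SE, n = 4.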

Data set [14] has as its system HCT-116. Put plainly: Cytotoxicity against human HCT116 cells by WST-1 assay. The class given is functional, cell-based. The essentials: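 HCT116 colon carcinoma cells (ATCC) grown in McCoy's 5A with 10% FBS, penicillin and streptomycin, 37 °C, 5% CO2. Plated at 1 × 10⁴ cells/well together with compound, which was diluted from a 10 mM DMSO stock into medium (final 0.5% DMSO). Incubated 24 h. Viability read by WST-1, expressed relative to untreated cells.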

Consider `CCCCCC(=O)Oc1cccc2c1C(=O)C=CC2=O`, for which the inhibition entry in data set [1], in data set [2], in [3], in [5], in data set [7] and in [9] was “Active” in each case. The inhibition entry in [10] and in data set [12] was “Active” in each case. Moreover, the Activity result in [4] is given as “Non-toxic”. Moreover, the result in data set [6] was Active. Moreover, the result in [8] was inactive. Moreover, in data set [11], the CC50 was above 10 µM.

Turning to `CC(=O)Oc1cccc2c1C(=O)C=CC2=O`, the inhibition result in data set [1], in data set [2], in data set [3], in [5], in data set [7] and in [9] was “Active” each time. Besides, the inhibition result in data set [10] and in data set [12] was “Active” each time. Moreover, the Activity result in [4] was “Non-toxic”. Further, the result in data set [6] was Active. Also, in [8], the result was inactive. Moreover, in data set [11], the CC50 is above 10 µM.

Take `CC/C=C\C/C=C\C/C=C\CCCCCCCC(=O)Oc1cccc2c1C(=O)C=CC2=O`: the inhibition entry in data set [1], in [2], in [3], in data set [5], in data set [7] and in [9] was “Active” throughout. For the same compound, the inhibition result in [10] and in [12] was “Active” throughout. Moreover, the Activity entry in [4] is listed as “Non-toxic”. Further, in data set [6], the outcome was Active. For the same compound, the outcome in data set [8] was inactive. For the same compound, the CC50 in data set [11] was above 10 µM.

For the compound `CCCCC/C=C\C/C=C\CCCCCCCC(=O)Oc1cccc2c1C(=O)C=CC2=O`, the inhibition result in [1], in data set [2], in data set [3], in [5], in data set [7] and in data set [9] was “Active” each time. Moreover, the inhibition entry in data set [10] and in data set [12] was “Active” in each case. For the same compound, in data set [4], the Activity entry is recorded as “Non-toxic”. Besides, the outcome in data set [6] was Active. For the same compound, the result in data set [8] was inactive. Moreover, the CC50 in data set [11] is above 10 µM.

Regarding `CCC(=O)Oc1cccc2c1C(=O)C=CC2=O`, the inhibition entry in data set [1], in data set [2], in data set [3], in data set [5], in [7] and in data set [9] was “Active” throughout. Further, the inhibition entry in data set [10] and in data set [12] was “Active” each time. For the same compound, the Activity entry in [4] is “Non-toxic”. Also, the outcome in data set [6] was Active. Besides, the result in [8] was inactive. Further, the CC50 in data set [11] was above 10 µM.

In the case of `CC/C=C\C/C=C\C/C=C\C/C=C\C/C=C\C/C=C\CCC(=O)Oc1cccc2c1C(=O)C=CC2=O`, the inhibition entry in data set [1], in data set [2], in [3], in data set [5], in data set [7] and in [9] was “Active” in each case. Moreover, the inhibition entry in [10] and in [12] was “Active” throughout. The Activity entry in [4] is “Non-toxic”. Moreover, the outcome in data set [6] was Active. For the same compound, the outcome in [8] was inactive. The CC50 in [11] is above 10 µM.

Turning to `CCCCCCCCCCCCCCCCCC(=O)O` [STEARIC ACID], the inhibition entry in [1], in data set [2], in [3], in data set [5], in [7] and in data set [9] was “inactive” in each case. The inhibition entry in data set [10] and in data set [12] was “inactive” throughout. For the same compound, the Activity entry in data set [4] is listed as “Non-toxic”. Besides, the outcome in [6], in data set [13] and in data set [14] was inactive. Besides, in [11], the CC50 was above 10 µM.

Take `CCCCC/C=C\C/C=C\CCCCCCCC(=O)O` [LINOLEIC ACID]: the inhibition result in data set [1], in [2], in data set [3], in data set [5], in [7] and in [9] was “inactive” each time. The inhibition result in [10] and in data set [12] was “inactive” each time. For the same compound, the Activity result in data set [4] was “Non-toxic”. Further, the outcome in [6], in data set [13] and in data set [14] was inactive. For the same compound, the CC50 in [11] is above 10 µM.
